What was measured:
[1] = Cytotoxicity against human Hep2 cells assessed as maximum non-cytotoxic concentration after 3 days by XTT assay; format: cell-based, HEp-2
Summary of the method: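 Hep-2 cells grown in high-glucose DMEM, seeded at 2 × 10³ per well with twofold dilutions from the maximum soluble concentration, quadruplicate wells, 3 days at 37 °C in 5% CO2. XTT (final 0.15 mg/mL) for 4 h, read at 492/690 nm, plus microscopic scoring. MNTC is the highest dose causing no toxic effect or growth reduction.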

Enterovirus A71 [2] = experiment: Antiviral activity against Human enterovirus 71 infected in human Hep2 cells at maximum non-cytotoxic concentration […] by plaque reduction assay; format: functional, HEp-2
[3] = Cytotoxicity against human HeLa cells assessed as maximum non-cytotoxic concentration after 3 days by XTT assay; format: cell-based
Summary of the method: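 HeLa cells seeded at 2 × 10³ per well with twofold compound dilutions from the maximum soluble concentration, quadruplicate wells, 37 °C in 5% CO2 for 3 days until controls were confluent. XTT added (final 0.15 mg/mL) for 4 h, absorbance read at 492 nm with 690 nm reference. Morphology also scored microscopically. […] MNTC is the highest dose with no toxicity or growth reduction.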

[4] = Cytotoxicity against human HeLa cells after 3 days by XTT assay; format: cell-based; conditions: read-out: TC50
Summary of the method: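 HeLa cells seeded at 2 × 10³ per well with twofold compound dilutions from the maximum soluble concentration, quadruplicate wells, 37 °C in 5% CO2 for 3 days until controls were confluent. Morphology also scored microscopically. MNTC is the highest dose with no toxicity or growth reduction.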

Enterovirus A71 [5] = experiment: Antiviral activity against Human enterovirus 71 infected in human Hep2 cells after 2 days by plaque reduction assay; format: functional, organism-based; conditions: for IC50: Enterovirus A, HEp-2, 48 h; for Activity: HEp-2
Summary of the method: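 Inoculum removed, then plaque overlay with fourfold drug dilutions starting from the MNTC. Two days at 37 °C, neutral red (0.2 mg/mL in PBS pH 7.4) staining, plaques counted, triplicate wells. IC50 taken from log dose vs % plaque reduction.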

rhinovirus A1B = experiment: Antiviral activity against Human rhinovirus 1B infected in human HeLa cells after 3 days by plaque reduction assay; format: functional, organism-based; conditions: for IC50: Rhinovirus A, 72 h
Summary of the method: (§1)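 HeLa monolayers infected with ATCC HRV 14 or 1B at about 100 plaques per well, 1 h adsorption at 33 °C. Inoculum removed, then plaque overlay with fourfold drug dilutions from the MNTC. Three days at 33 °C, neutral red (0.2 mg/mL, PBS pH 7.4) staining and plaque count, triplicate wells. IC50 from log dose vs % reduction relative to mock-treated control. Otherwise % inhibition at MNTC is reported.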

rhinovirus B14 [6] = experiment: Antiviral activity against Human rhinovirus 14 infected in human HeLa cells at maximum non-cytotoxic concentration after 3 days by plaque reduction assay; format: functional; summary of the method: as §1
rhinovirus B14 [7] = experiment: Antiviral activity against Human rhinovirus 14 infected in human HeLa cells after 3 days by plaque reduction assay; format: functional, organism-based; conditions: for IC50: Rhinovirus B, 72 h; summary of the method: as §1
[8] = Therapeutic index, ratio of TC50 for human HeLa cells to IC50 for HRV 1B; format: cell-based; conditions: read-out: TI
Summary of the method: (§2)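 Therapeutic index calculated as TC50 for HeLa cells (XTT, 3 days) divided by IC50 for plaque reduction of HRV 14 or HRV 1B in HeLa cells.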

[9] = Therapeutic index, ratio of TC50 for human HeLa cells to IC50 for HRV 14; format: cell-based; conditions: read-out: TI; summary of the method: as §2

SMILES	IC50 (Enterovirus A71 [5]) [µM]	IC50 (rhinovirus A1B) [µM]	IC50 (rhinovirus B14 [7]) [µM]	MNTC at 72 h [1] [µM]	inhibition (INH) (Enterovirus A71 [2]) [%]	MNTC at 72 h [3] [µM]	CC50 at 72 h [4] [µM]	Activity (Enterovirus A71 [5])	Activity (rhinovirus A1B)	inhibition (INH) (rhinovirus B14 [6]) [%]	Activity (rhinovirus B14 [7])	selectivity ratio [8]	selectivity ratio [9]
Clc1ccc(C2CCc3cc(Cl)ccc3O2)cc1 (stereo unspecified)	–	–	–	10	–	–	–	–	–	–	–	–	–
C1=C(/C=C/C=C/c2ccccc2)COc2ccccc21	> 50	30.8	50	50	29.5	50	100	Dose-dependent effect	Dose-dependent effect	–	Dose-dependent effect	3.24	2
O=c1c(/C=C/C=C/c2ccccc2)coc2ccc(Cl)cc12	> 50	1.6	> 50	50	46.7	50	100	Dose-dependent effect	Dose-dependent effect	48.3	Dose-dependent effect	62.5	–
Clc1ccc2c(c1)C=C(/C=C/c1ccccc1)CO2	> 50	11.2	11.2	50	30.8	50	100	Dose-dependent effect	Dose-dependent effect	–	Dose-dependent effect	8.93	8.95
O=c1c(/C=C/c2ccc(Cl)cc2)coc2ccc(Cl)cc12	> 25	2.19	> 25	25	35.7	25	50	Dose-dependent effect	Dose-dependent effect	24.1	Dose-dependent effect	22.2	–
O=c1c(/C=C/c2ccccc2)coc2ccccc12	> 50	3.12	4.36	50	34.6	> 200	> 200	Dose-dependent effect	Dose-dependent effect	–	Dose-dependent effect	> 64.2	> 45.9
O=c1c(/C=C/C=C/c2ccccc2)coc2ccccc12	> 25	5.27	15	25	39.8	25	50	Dose-dependent effect	Dose-dependent effect	–	Dose-dependent effect	9.49	3.33
Clc1ccc(/C=C/C2=Cc3ccccc3OC2)cc1	> 50	0.4	18.4	50	49.7	50	100	Dose-dependent effect	Dose-dependent effect	–	Dose-dependent effect	250	5.44
O=c1c(/C=C/c2ccc(Cl)cc2)coc2ccccc12	> 25	4.54	5.52	25	21.6	25	50	Dose-dependent effect	Dose-dependent effect	–	Dose-dependent effect	11	9.06

More lines, main results first:

IC50 (Enterovirus A71 [5]) [µM]	IC50 (rhinovirus A1B) [µM]	IC50 (rhinovirus B14 [7]) [µM]	SMILES	MNTC at 72 h [1] [µM]	inhibition (INH) (Enterovirus A71 [2]) [%]	MNTC at 72 h [3] [µM]	CC50 at 72 h [4] [µM]	Activity (Enterovirus A71 [5])	Activity (rhinovirus A1B)	inhibition (INH) (rhinovirus B14 [6]) [%]	Activity (rhinovirus B14 [7])	selectivity ratio [8]	selectivity ratio [9]
> 6.25	0.54	> 6.25	Clc1ccc(/C=C/C=C/C2=Cc3cc(Cl)ccc3OC2)cc1	6.25	39.1	6.25	12.5	Dose-dependent effect	Dose-dependent effect	12.8	Dose-dependent effect	23.1	–
> 25	4.09	4.07	O=c1c(/C=C/C=C/c2ccc(Cl)cc2)coc2ccccc12	25	49.1	25	50	Dose-dependent effect	Dose-dependent effect	–	Dose-dependent effect	12.2	12.3
> 12.5	6.27	> 12.5	Clc1ccc2c(c1)C=C(/C=C/C=C/c1ccccc1)CO2	12.5	25.4	12.5	25	Dose-dependent effect	Dose-dependent effect	37.2	Dose-dependent effect	3.99	–
> 25	3.22	> 25	O=c1c(/C=C/c2ccccc2)coc2ccc(Cl)cc12	25	37	25	50	Dose-dependent effect	Dose-dependent effect	33.1	Dose-dependent effect	15.5	–
> 12.5	7.13	8.28	Clc1ccc(/C=C/C2=Cc3cc(Cl)ccc3OC2)cc1	12.5	46.6	25	50	Dose-dependent effect	Dose-dependent effect	–	Dose-dependent effect	7.01	6.04
> 3.12	3.1	> 3.12	Clc1ccc(/C=C/C=C/C2=Cc3ccccc3OC2)cc1	3.12	32.9	3.12	6.25	Dose-dependent effect	Dose-dependent effect	30.4	Dose-dependent effect	2	–
> 3.12	0.71	> 3.12	O=c1c(/C=C/C=C/c2ccc(Cl)cc2)coc2ccc(Cl)cc12	3.12	46.6	3.12	6.25	Dose-dependent effect	Dose-dependent effect	36.2	Dose-dependent effect	8.8	–

— ChEMBL document CHEMBL1240484, “New 4H-chromen-4-one and 2H-chromene derivatives as anti-picornavirus capsid-binders” (Bioorg Med Chem, 2010)
